Calls of active or inactive are those of the source. No cut-off for these calls is given here.

The target in test [1] is T1, Tubulin (Sus scrofa) (UniProt P02554+P02550). Conditions: 2 to 3 uM.
The test system of test [2] is HeLa. The experiment in a line: Cell cycle arrest in human HeLa cells assessed as accumulation at G2/M phase at 5 uM by flow cytometry. The class given is functional, cell-based. In outline: (§1)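 HeLa cells grown in basal medium Eagle with Earle's salts, 10% FBS and 25−50 μg/mL gentamicin, given vehicle or 5 μM compound. Cell cycle distribution read by flow cytometry. Mitotic spindle shape viewed by indirect immunofluorescence of tubulin.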

In test [3] the test system is HeLa. Kind of test: Antimitotic activity in human HeLa cells assessed as abberent multiple spindle asters at 5 uM by indirect immunofluorescence assay relative to vehicle-treated control. The class given is functional, cell-based. The essentials:
as §1

The subject of test [4] is HeLa. The experiment in a line: Resistance ratio of IC50 for human HeLa cells expressing beta3-tubulin containing alanine residue at […] to IC50 for human HeLa cells. The class given is functional. In outline: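 Relative resistance = SRB-assay IC50 in WTβIII cells divided by IC50 in parental HeLa. Both lines were grown in basal medium Eagle with Earle's salts, 10% FBS and 25−50 μg/mL gentamicin.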

Test [5] concerns SK-OV-3. The experiment in a line: Cytotoxicity against human SKOV3 cells expressing MDR1 after 72 hrs by SRB assay. Particulars: SK-OV-3, 72 h. Background: In SRB staining, fixed cells bind dye roughly in proportion to their protein.
For test [6], the system named is HeLa. Kind of test: Cytotoxicity against human HeLa cells expressing beta3-tubulin containing alanine residue at 277 after 72 hrs by SRB assay.
Test [7] deals with T1, Tubulin (Sus scrofa). The experiment in a line: Inhibition of purified pig brain tubulin polymerization at 25 uM by spectrophotometry. In outline: (§2)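 Purified porcine brain tubulin with GTP in glycerol buffer, given vehicle or 10 or 25 μM compound. Assembly followed as turbidity, absorbance at 340 nm over time. Rate and extent of polymerization compared with vehicle.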
Test [8] relates to HeLa. The experiment in a line: Cytotoxicity against human HeLa cells after 72 hrs by SRB assay.
The target of test [9] is T1, Tubulin (Sus scrofa). The experiment in a line: Displacement of colchicine from purified pig brain tubulin by fluorescence assay in presence of GTP. In outline: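 Purified tubulin mixed with colchicine and GTP, plus a range of compound concentrations. Colchicine bound to tubulin fluoresces, so displacement is read as loss of that fluorescence. CA-4 used as positive control; 3 replicates, standard deviations.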

Test [10] concerns SK-OV-3. Kind of test: Resistance ratio of IC50 for human SKOV3 cells expressing MDR1 to IC50 for human SKOV3 cells. The class given is functional. The essentials: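 Relative resistance = SRB-assay IC50 in Pgp-overexpressing SK-OV-3/MDR-1-6/6 divided by IC50 in parental SK-OV-3. Both lines were grown in basal medium Eagle with Earle's salts, 10% FBS and 25−50 μg/mL gentamicin.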

Test [11] concerns SK-OV-3. The experiment in a line: Cytotoxicity against human SKOV3 cells after 72 hrs by SRB assay. Particulars: SK-OV-3, 72 h.
Test [12] has as its target T1, Tubulin (Sus scrofa). Kind of test: Inhibition of purified pig brain tubulin polymerization by spectrophotometry. In outline: as §2

T1 sequence (P02550 whole entry, looked up): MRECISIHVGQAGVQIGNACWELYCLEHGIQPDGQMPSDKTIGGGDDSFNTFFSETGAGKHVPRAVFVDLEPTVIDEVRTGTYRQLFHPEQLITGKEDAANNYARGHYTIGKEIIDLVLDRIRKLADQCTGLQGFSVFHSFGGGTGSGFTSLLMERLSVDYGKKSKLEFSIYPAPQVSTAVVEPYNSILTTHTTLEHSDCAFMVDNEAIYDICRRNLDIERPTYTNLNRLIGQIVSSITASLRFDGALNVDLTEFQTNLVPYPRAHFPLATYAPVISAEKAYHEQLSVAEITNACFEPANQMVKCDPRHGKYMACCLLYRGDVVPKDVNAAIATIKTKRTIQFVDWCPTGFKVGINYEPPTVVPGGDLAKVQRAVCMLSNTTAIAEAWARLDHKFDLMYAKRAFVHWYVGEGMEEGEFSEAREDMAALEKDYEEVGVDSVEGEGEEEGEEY
T1 sequence (P02554 whole entry, looked up): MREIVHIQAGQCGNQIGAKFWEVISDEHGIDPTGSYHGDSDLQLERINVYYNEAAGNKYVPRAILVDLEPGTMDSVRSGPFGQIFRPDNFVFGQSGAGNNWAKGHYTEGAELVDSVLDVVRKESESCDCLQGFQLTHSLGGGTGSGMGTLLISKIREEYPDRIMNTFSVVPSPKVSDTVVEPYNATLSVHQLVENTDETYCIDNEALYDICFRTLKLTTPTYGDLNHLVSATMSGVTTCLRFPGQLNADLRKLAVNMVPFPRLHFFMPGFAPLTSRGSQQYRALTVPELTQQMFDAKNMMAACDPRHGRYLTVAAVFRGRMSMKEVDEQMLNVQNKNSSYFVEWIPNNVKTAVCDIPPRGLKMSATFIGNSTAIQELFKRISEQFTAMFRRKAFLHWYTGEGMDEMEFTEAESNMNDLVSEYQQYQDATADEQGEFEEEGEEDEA

What is called inhibition is the drop in the measured response relative to a control, in per cent. Take `COc1ccc(/C=C\c2cc(OC)c(OC)c(OC)c2)cc1O`: the inhibition at Tubulin (Sus scrofa) [1] is 50%.

As for `CC(=O)O[C@@H]1[C@H]2[C@H]3[C@H]([C@H](OC(C)=O)[C@H](OC(C)=O)[C@]2(C)[C@@H]2[C@@H]1[C@]1(C)C(=C[C@H]2C)OC(=O)[C@@]1(C)O)[C@]1(C)[C@H](C[C@@H]2O[C@@H]2[C@@H]1OC(C)=O)C(=O)[C@@H]3O`, the result in the test on HeLa [2] and with HeLa [3] was Active.

A word on the IC50: it is the concentration that inhibits the measured activity by half. In the case of `COc1cc(OC)c(CCC(=O)c2ccc(OC)c(O)c2)c(OC)c1`, the “Ratio IC50” value is 1.2 in the test on HeLa [4] and 2.7 in the test on SK-OV-3 [10]. In addition, the IC50 with SK-OV-3 [5] was 2230 nM; with HeLa [6], 690 nM; with HeLa [8], 581 nM; with SK-OV-3 [11], 812 nM. Further, the outcome in the test on HeLa [2] and with HeLa [3] was Active. Moreover, the values for the inhibition against Tubulin (Sus scrofa) [7], at Tubulin (Sus scrofa) [9] and on Tubulin (Sus scrofa) [12] were 50%, “Dose-dependent effect” and “Dose-dependent effect”, respectively.

For the origin of these results see ChEMBL document CHEMBL3120152, “The bat flower: a source of microtubule-destabilizing and -stabilizing compounds with synergistic antiproliferative actions” (J Nat Prod, 2013).
